Reference: article PMC6923798 (Bioorganic chemistry, 2018)

Legend:
Type in all cases: cell-based, human
SW-620 = experiment: NCI in vitro five dose anticancer assay
SF-268 = experiment: NCI in vitro five dose anticancer assay
SNB-75 = experiment: NCI in vitro five dose anticancer assay
[1] = tested on: full NCI panel of 60 cell lines; experiment: NCI in vitro one dose anticancer assay; conditions: 48 h
Procedure, shortened: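 NCI protocol. Test compound added once at 10−5 M to ~60 human tumour lines from nine subpanels. Incubated 48 h at 37 °C, 5% CO2, 95% air, 100% relative humidity. Endpoint by sulforhodamine B protein staining with spectrophotometric absorbance. Growth of treated cells reported as percent of untreated cells.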

K-562 = experiment: MTT anti-proliferative assay; conditions: Homo sapiens, K562, 24 h, read-out: IC50 ± SD, K-562
[2] = tested on: EGFR, p-EGFR, Src and p-Src in K562 cells; experiment: Western blot analysis in K562 cells; conditions: K562 cells, 0.2, 0.8, 1.6 μM, 24 h
Procedure, shortened: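 K562 cells incubated 24 h with test compound at 0.2, 0.8 or 1.6 μM, or DMSO. 50 μg protein resolved on 8 or 10% SDS-PAGE and transferred to PVDF. Blocked 1 h in PBS with 3% non-fat milk, 1% BSA, 0.5% Tween-20. Primary antibody overnight, then HRP-IgG 1 h at room temperature. ECL detection on X-ray film.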

COc1ccc(C=CC(=O)c2ccc(NC(=O)CSc3nnc(-c4cc(OC)c(OC)c(OC)c4)o3)cc2)cc1 [Compound 8v, N-(4-(3-(4-Methoxyphenyl)acryloyl)phenyl)-2-((5-(3,4,5-trimethoxy-phenyl)-1,3,4-oxadiazol-2-yl)thio)acetamide]
GI50 (SW-620; Homo sapiens, SW-620, 48 h): 1.86 µM
TGI (SW-620; SW-620, Colon Cancer, five dose, 48 h, SRB): 3.60 µM
GI50 (SF-268; Homo sapiens, SF-268, 48 h): 1.79 µM
TGI (SF-268; SF-268, CNS cancer, five dose, 48 h, SRB): 3.96 µM
GI50 (SNB-75; Homo sapiens, SNB-75, 48 h): 1.47 µM
TGI (SNB-75; SNB-75, CNS cancer, five dose, 48 h, SRB): 3.15 µM
number of cell lines with complete cell death ([1]; 10 μM, SRB): 45
inhibition at 10 µM ([1]; Homo sapiens, 60 cell, read-out: Mean growth inhibition %): 132%
IC50 (K-562): 1.95 ± 0.18 µM
protein expression levels of p-EGFR, EGFR, p-Src and Src [2]: downregulated
